From ChEMBL document CHEMBL4004837, “Synthesis and Characterization of Urofuranoic Acids: In Vivo Metabolism of 2-(2-Carboxyethyl)-4-methyl-5-propylfuran-3-carboxylic Acid (CMPF) and Effects on in Vitro Insulin Secretion” (J Med Chem, 2017)

Assays:
HEK293 = assay: Cytotoxicity against HEK293 cells assessed as fold change in capase3/7 activity by Caspase-Glo 3/7 assay relative to DMSO; format: cell-based; settings: human
Hepatocyte = assay: Cytotoxicity against mouse primary hepatocytes assessed as fold change in capase3/7 activity by Caspase-Glo 3/7 assay relative to DMSO; format: cell-based
CYP2C9 = CYP2C9 (Homo sapiens, UniProt P11712); assay: Inhibition of human microsomal CYP2C9 at 10 uM after 10 mins by single quad LC/MS analysis; format: ADME; settings: microsomes
Sequence of CYP2C9 (P11712 whole entry): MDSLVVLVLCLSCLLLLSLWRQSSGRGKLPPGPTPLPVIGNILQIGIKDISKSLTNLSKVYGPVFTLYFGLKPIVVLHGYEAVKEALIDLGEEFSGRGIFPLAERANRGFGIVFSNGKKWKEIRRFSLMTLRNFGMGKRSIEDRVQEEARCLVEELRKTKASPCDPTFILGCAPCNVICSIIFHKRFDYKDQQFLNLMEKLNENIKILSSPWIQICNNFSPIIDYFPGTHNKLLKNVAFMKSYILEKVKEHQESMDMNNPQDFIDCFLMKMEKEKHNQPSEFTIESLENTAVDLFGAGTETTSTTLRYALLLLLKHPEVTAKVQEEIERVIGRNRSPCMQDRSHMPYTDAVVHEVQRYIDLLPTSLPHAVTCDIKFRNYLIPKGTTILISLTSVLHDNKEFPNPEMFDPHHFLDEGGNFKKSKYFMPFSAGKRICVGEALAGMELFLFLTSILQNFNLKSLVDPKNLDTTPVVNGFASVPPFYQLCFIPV

CYP2D6 = CYP2D6 (Homo sapiens, UniProt P10635); assay: Inhibition of human microsomal CYP2D6 at 10 uM after 3 mins by single quad LC/MS analysis; format: ADME; settings: microsomes
Sequence of CYP2D6 (P10635 whole entry): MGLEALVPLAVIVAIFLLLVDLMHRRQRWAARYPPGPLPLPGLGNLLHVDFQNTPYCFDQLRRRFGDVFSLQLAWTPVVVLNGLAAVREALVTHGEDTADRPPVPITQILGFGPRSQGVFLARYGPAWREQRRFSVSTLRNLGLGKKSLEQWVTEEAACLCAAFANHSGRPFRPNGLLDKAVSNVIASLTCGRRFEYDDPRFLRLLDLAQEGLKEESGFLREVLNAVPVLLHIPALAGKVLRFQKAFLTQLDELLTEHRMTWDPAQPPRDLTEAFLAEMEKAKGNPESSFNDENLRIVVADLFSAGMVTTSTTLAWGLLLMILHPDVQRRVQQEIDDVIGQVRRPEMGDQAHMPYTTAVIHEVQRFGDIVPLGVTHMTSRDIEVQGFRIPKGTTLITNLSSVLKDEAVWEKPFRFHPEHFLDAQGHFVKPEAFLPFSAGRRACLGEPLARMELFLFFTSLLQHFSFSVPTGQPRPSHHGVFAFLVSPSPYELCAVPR

CYP3A4 = CYP3A4 (Homo sapiens, UniProt P08684); assay: Inhibition of human microsomal CYP3A4 at 10 uM after 3 mins by single quad LC/MS analysis; format: ADME; settings: microsomes
Sequence of CYP3A4 (P08684 whole entry): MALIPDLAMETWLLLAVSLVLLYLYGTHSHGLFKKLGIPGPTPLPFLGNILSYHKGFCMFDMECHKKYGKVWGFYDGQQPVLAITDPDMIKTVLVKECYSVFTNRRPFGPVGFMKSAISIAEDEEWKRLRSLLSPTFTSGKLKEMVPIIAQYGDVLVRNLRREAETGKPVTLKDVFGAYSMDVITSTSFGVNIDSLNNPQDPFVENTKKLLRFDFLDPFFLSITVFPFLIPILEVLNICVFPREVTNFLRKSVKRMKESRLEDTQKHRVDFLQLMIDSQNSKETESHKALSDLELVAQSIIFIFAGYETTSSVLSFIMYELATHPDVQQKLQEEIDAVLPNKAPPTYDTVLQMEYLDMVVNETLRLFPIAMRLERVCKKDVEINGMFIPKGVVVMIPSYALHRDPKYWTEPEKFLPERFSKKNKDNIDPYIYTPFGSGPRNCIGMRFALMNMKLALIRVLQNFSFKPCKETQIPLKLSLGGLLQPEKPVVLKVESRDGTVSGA

[1] = Drug metabolism in mouse microsomes at 4 uM after 30 mins by single quad LC/MS analysis; format: ADME, Microsome; settings: read-out: Drug metabolism
[2] = Drug metabolism in human microsomes at 4 uM after 30 mins by single quad LC/MS analysis; format: ADME, Microsome; settings: read-out: Drug metabolism
[3] = Suppression of high glucose stimulated insulin secretion in mouse pancreatic islets at 200 uM treated for 24 hrs followed by glucose stimulation for 20 mins by HTRF assay relative to control; format: ADME, cell-based; settings: pancreatic islet
Outline: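 Mouse islet screening assay in high-glucose (20 mM) medium with compounds at 200 µM. Insulin secretion is expressed as fold change relative to vehicle. Mean of n = 4 experiments with SEM; significance by Student's t-test, p ≤ 0.05.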

[4] = Suppression of glucose stimulated insulin secretion in mouse pancreatic islet at 200 uM incubated for 24 hrs followed by glucose stimulation for 20 mins by HTRF assay relative to control
[5] = Suppression of glucose-stimulated insulin secretion in mouse pancreatic islet at 200 uM incubated for 24 hrs followed by glucose stimulation for 20 mins by HTRF assay; format: ADME, cell-based
Outline: (§1)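 Mouse islets treated with compounds at 200 µM. Insulin secretion was then measured under low- and high-glucose GSIS conditions and under KCl stimulation, and intracellular insulin content was measured. Mean of n = 4-5 experiments with SEM.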

[6] = Suppression of KCl-stimulated insulin secretion in mouse pancreatic islet at 200 uM incubated for 24 hrs followed by KCl stimulation for 20 mins by HTRF assay; format: ADME, cell-based; outline: as §1
[7] = Effect on insulin content in glucose-stimulated mouse pancreatic islet at 200 uM incubated for 24 hrs followed by glucose stimulation for 20 mins by HTRF assay; format: ADME, cell-based; outline: as §1
[8] = Effect on insulin content in KCl-stimulated mouse pancreatic islet at 200 uM incubated for 24 hrs followed by KCl stimulation for 20 mins by HTRF assay; format: ADME, cell-based; outline: as §1
[9] = Passive permeability in MDCK cells; format: ADME, cell-based, Canis lupus familiaris; settings: dog

Structure (SMILES) | inhibition at 10 min, 10 µM (CYP2C9) | inhibition at 0.05 h, 10 µM (CYP2D6) | inhibition at 0.05 h, 10 µM (CYP3A4) | metabolised at 0.5 h, 4 µM [1] | metabolised at 0.5 h, 4 µM [2] | permeability [9] | fold change (FC) (HEK293) | fold change (FC) (Hepatocyte) | Activity [3] | Activity [4] | Activity [5] | Activity [6] | Activity [7] | Activity [8]
Cc1oc(CCC(=O)O)c(C(=O)O)c1C |  |  |  |  |  |  | 0.8 to 1 | 2 |  |  |  |  |  | 
CCC(=O)c1oc(CCC(=O)O)c(C(=O)O)c1C | 10% | 11% | 3% |  |  |  | 1 to 1.1 | 1.1 |  |  |  |  |  | 
CCC(=O)c1oc(CCC(=O)OC)c(C(=O)OC)c1C |  |  |  |  |  |  | 1 to 1.1 | 1.5 |  |  |  |  |  | 
CCC[C@H]1C[C@H](C(=O)OC)[C@@H](CCC(=O)OC)O1 |  |  |  |  |  |  | 1 to 1.1 | 1.3 |  |  |  |  |  | 
CCc1oc(CCC(=O)OC)c(C(=O)OC)c1CC |  |  |  |  |  |  | 0.9 to 1 | 0.9 to 1 | Toxic |  | Toxic | Toxic | Toxic | Toxic
CCCC1(O)OC(O)(CCC(=O)OC)C(C(=O)OC)=C1C (centres undefined) |  |  |  |  |  |  | 0.9 to 1 | 0.3 | Non-Toxic | Non-Toxic |  |  |  | 
CCCC1(O)OC(O)(CCC(=O)O)C(C(=O)O)=C1C (centres undefined) |  |  |  |  |  |  | 1 to 1.1 | 0.9 | Non-Toxic | Non-Toxic | Non-Toxic | Non-Toxic | Non-Toxic | Non-Toxic
Cc1c(CCOCc2ccccc2)oc(CCC(=O)O)c1C(=O)O |  |  |  |  |  |  | 1.1 | 1.4 |  |  |  |  |  | 
CCCc1oc(CCC(=O)OC)c(C(=O)OC)c1CCC |  |  |  |  |  |  | 1 to 1.1 | 0.8 to 0.9 |  |  |  |  |  | 
CCC[C@H]1C[C@H](C(=O)O)[C@@H](CCC(=O)O)O1 |  |  |  |  |  |  | 1 to 1.2 | 2 |  |  |  |  |  | 

Second part, led by results:

inhibition at 10 min, 10 µM (CYP2C9) | inhibition at 0.05 h, 10 µM (CYP2D6) | inhibition at 0.05 h, 10 µM (CYP3A4) | metabolised at 0.5 h, 4 µM [1] | metabolised at 0.5 h, 4 µM [2] | permeability [9] | Structure (SMILES) | fold change (FC) (HEK293) | fold change (FC) (Hepatocyte) | Activity [3] | Activity [4] | Activity [5] | Activity [6] | Activity [7] | Activity [8]
9% | 0% | 3% | 20% | 0% |  | CCCc1oc(CCC(=O)O)cc1C | 0.9 to 1 | 0.7 |  |  |  |  |  | 
18% | 5% | 13% | 51% | 21% |  | CCCc1oc(CCC)c(C(=O)O)c1C | 1 to 2 | 1.4 |  |  |  |  |  | 
2% | 20% | 48% | 76% | 16% |  | COC(=O)CCc1oc2c(c1C(=O)OC)CCCC2 | 1 to 1.1 | 0.4 | Toxic | Toxic |  |  |  | 
3% | 2% | 2% | 9% | 10% |  | CCCc1oc(CCCO)c(C(=O)O)c1C | 1 | 0.6 | Non-Toxic | Non-Toxic |  |  |  | 
27% | 28% | 59% | 60% | 49% |  | CCCCCc1oc(CCC(=O)OC)c(C(=O)OC)c1C | 1 to 1.2 | 1 to 1.2 | Non-Toxic | Non-Toxic |  |  |  | 
17% | 3% | 0% | 21% | 0% | Impermeable | CCc1oc(CCC(=O)O)c(C(=O)O)c1CC | 1 | 1.1 | Non-Toxic |  |  |  |  | 
0% | 0% | 0% | 100% | 100% |  | CCCc1oc(CCCO)c(C(=O)OC)c1C | 1 to 1.1 | 0.6 |  |  |  |  |  | 
0% | 0% | 0% | 0% | 20% |  | CCCc1oc(C(=O)O)c(C)c1C | 1 to 1.2 | 2.2 |  |  |  |  |  | 
9% | 3% | 3% | 7% | 5% |  | CCCCCc1oc(CCC(=O)O)c(C(=O)O)c1C | 1 | 1.2 to 1.5 | Toxic | Toxic |  |  |  | 
0% | 0% | 0% | 7% | 3% |  | CCCc1oc(CCC(=O)O)c(C(=O)O)c1CCC | 1 | 1.6 to 1.8 | Toxic |  |  |  |  | 
3% | 12% | 22% | 16% | 0% |  | COC(=O)CCc1oc(C)c(C)c1C(=O)OC | 1 to 1.1 | 0.8 |  |  |  |  |  | 
0% | 0% | 21% |  |  |  | CCCc1oc(CCC(C)=O)c(C(C)=O)c1C | 0.9 | 0.3 |  |  |  |  |  | 
